Laboratory results taken from ChEMBL document CHEMBL2346534, “Design, synthesis and in vitro anti-proliferative activity of 4,6-quinazolinediamines as potent EGFR-TK inhibitors” (Eur J Med Chem, 2013).

Tests used:
Format in all cases: functional
DU-145 = test: Cytotoxicity against human DU145 cells after 48 hrs by SRB assay; conditions: DU-145, 48 h
Outline: (§1)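 NCI 60-panel five-dose screen. Cells in RPMI 1640 with 5% FBS and 2 mM L-glutamine, plated at 5000–40,000 cells/well by doubling time, preincubated 24 h at 37 °C/5% CO2. Drug from DMSO stock added at 0.01, 0.1, 1, 10 and 100 µM, then 48 h. TCA fixation, SRB stain, absorbance at 515 nm, time-zero plates included. GI50 = 50% reduction in net protein increase versus control.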

TK-10 = test: Cytotoxicity against human TK10 cells after 48 hrs by SRB assay; conditions: TK-10, 48 h
Outline: (§2)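 NCI 60 five-dose screen. Cells in RPMI 1640 with 5% FBS and 2 mM L-glutamine, plated at 5000–40,000 cells/well by doubling time, pre-incubated 24 h at 37 °C, 5% CO2. Time-zero plates TCA-fixed at drug addition. Final concentrations 0.01, 0.1, 1, 10 and 100 µM (DMSO stock), 48 h exposure. TCA fixation, 0.4% SRB stain, absorbance 515 nm. GI50 from [(Ti−Tz)/(C−Tz)]×100 = 50.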

MDA-MB-231 = test: Cytotoxicity against human MDA-MB-231/ATCC cells after 48 hrs by SRB assay; conditions: MDA-MB-231, 48 h; outline: as §1
MOLT-4 = test: Cytotoxicity against human MOLT4 cells after 48 hrs by SRB assay; conditions: MOLT-4, 48 h
Outline: (§3)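 NCI 60-panel five-dose screen. Cells in RPMI 1640 with 5% FBS and 2 mM L-glutamine are plated at 5000–40,000 cells/well by doubling time and preincubated 24 h at 37 °C in 5% CO2. Drug in DMSO is tested at 0.01, 0.1, 1, 10 and 100 μM for 48 h. Cells are TCA-fixed, stained with SRB and read at 515 nm. GI50 is the concentration giving 50% reduction in net protein increase relative to time-zero and control plates.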

NCI-H460 = test: Cytotoxicity against human NCI-H460 cells after 48 hrs by SRB assay; conditions: NCI-H460, 48 h; outline: as §3
SW-620 = test: Cytotoxicity against human SW620 cells after 48 hrs by SRB assay; conditions: SW-620, 48 h; outline: as §2
T47D = test: Cytotoxicity against human T47D cells after 48 hrs by SRB assay; outline: as §2
OVCAR-8 = test: Cytotoxicity against human OVCAR8 cells after 48 hrs by SRB assay; conditions: OVCAR-8, 48 h; outline: as §3
A549 = test: Cytotoxicity against human A549/ATCC cells after 48 hrs by SRB assay; conditions: A549, 48 h; outline: as §1
HT-29 = test: Cytotoxicity against human HT-29 cells after 48 hrs by SRB assay; conditions: HT-29, 48 h; outline: as §1
PC-3 = test: Cytotoxicity against human PC3 cells after 48 hrs by SRB assay; conditions: PC-3, 48 h; outline: as §3
IGROV-1 = test: Cytotoxicity against human IGROV1 cells after 48 hrs by SRB assay; conditions: IGROV-1, 48 h; outline: as §1
RXF 393 = test: Cytotoxicity against human RXF393 cells after 48 hrs by SRB assay; conditions: RXF 393, 48 h; outline: as §3
UACC-257 = test: Cytotoxicity against human UACC257 cells after 48 hrs by SRB assay; conditions: UACC-257, 48 h; outline: as §2
UACC-62 = test: Cytotoxicity against human UACC62 cells after 48 hrs by SRB assay; conditions: UACC-62, 48 h; outline: as §2
SF-268 = test: Cytotoxicity against human SF268 cells after 48 hrs by SRB assay; conditions: SF-268, 48 h; outline: as §3
MDA-MB-468 = test: Cytotoxicity against human MDA-MB-468 cells after 48 hrs by SRB assay; conditions: MDA-MB-468, 48 h; outline: as §3
HL-60(TB) = test: Cytotoxicity against human HL-60(TB) cells after 48 hrs by SRB assay; conditions: HL-60, 48 h
Outline: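 NCI 60-panel five-dose screen. Cells were grown in RPMI 1640 with 5% FBS and 2 mM L-glutamine and preincubated 24 h before dosing. Compound from DMSO stock was given at five 10-fold concentrations for 48 h at 37 °C, 5% CO2. Suspension cells were fixed with TCA (final 16%), SRB-stained, and read at 515 nm. GI50, TGI and LC50 came from time-zero, control and treated absorbances.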

NCI-H322M = test: Cytotoxicity against human NCI-H322M cells after 48 hrs by SRB assay; outline: as §3
KM12 = test: Cytotoxicity against human KM12 cells after 48 hrs by SRB assay; conditions: KM12, 48 h; outline: as §1
SF-539 = test: Cytotoxicity against human SF539 cells after 48 hrs by SRB assay; conditions: SF-539, 48 h; outline: as §3
SNB-75 = test: Cytotoxicity against human SNB75 cells after 48 hrs by SRB assay; conditions: SNB-75, 48 h; outline: as §3
M14 = test: Cytotoxicity against human M14 cells after 48 hrs by SRB assay; conditions: M14, 48 h; outline: as §1
U-251 = test: Cytotoxicity against human U251 cells after 48 hrs by SRB assay; conditions: U-251, 48 h; outline: as §2
CAKI-1 = test: Cytotoxicity against human Caki1 cells after 48 hrs by SRB assay; conditions: CAKI-1, 48 h; outline: as §1
[1] = read-out: LC50 (the source's name)

`NC(=O)Nc1ccc2ncnc(Nc3ccc(Cl)cc3)c2c1` was tested, and the GI50 (DU-145) was 2.72 µM, the TGI (DU-145) was > 100 µM and the CC50 (DU-145; [1]) was > 100 µM. For the same molecule, the GI50 (TK-10) was 0.98 µM, the TGI (TK-10) was 16.2 µM and the CC50 (TK-10; [1]) was > 100 µM. For the same molecule, the GI50 (MDA-MB-231) was 8.92 µM, the TGI (MDA-MB-231) was 37.7 µM and the CC50 (MDA-MB-231; [1]) was > 100 µM. For the same molecule, the GI50 (MOLT-4) was 18.1 µM, the TGI (MOLT-4) was 87.1 µM and the CC50 (MOLT-4; [1]) was > 100 µM. For the same molecule, the GI50 (NCI-H460) was 22.4 µM, the TGI (NCI-H460) was > 100 µM and the CC50 (NCI-H460; [1]) was > 100 µM. The GI50 (SW-620) was 39.7 µM, the TGI (SW-620) was > 100 µM and the CC50 (SW-620; [1]) was > 100 µM. For the same molecule, the GI50 (T47D) was 6.47 µM, the TGI (T47D) was 72.3 µM and the CC50 (T47D; [1]) was > 100 µM. For the same molecule, the GI50 (OVCAR-8) was 21.7 µM, the TGI (OVCAR-8) was > 100 µM and the CC50 (OVCAR-8; [1]) was > 100 µM. The GI50 (A549) was 19.2 µM, the TGI (A549) was > 100 µM and the CC50 (A549; [1]) was > 100 µM. For the same molecule, the GI50 (HT-29) was 24 µM, the TGI (HT-29) was > 100 µM and the CC50 (HT-29; [1]) was > 100 µM. The GI50 (PC-3) was 16.7 µM, the TGI (PC-3) was 92.5 µM and the CC50 (PC-3; [1]) was > 100 µM. It also gave a GI50 (IGROV-1) of 6.85 µM, a TGI (IGROV-1) of 27.6 µM and a CC50 (IGROV-1; [1]) of 90.1 µM. For the same molecule, the GI50 (RXF 393) was 15.1 µM, the TGI (RXF 393) was 75.9 µM and the CC50 (RXF 393; [1]) was > 100 µM. For the same molecule, the GI50 (UACC-257) was 23.5 µM, the TGI (UACC-257) was 75.2 µM and the CC50 (UACC-257; [1]) was > 100 µM. It also gave a GI50 (UACC-62) of 13.5 µM, a TGI (UACC-62) of 32.2 µM and a CC50 (UACC-62; [1]) of 77 µM. The GI50 (SF-268) was 17.1 µM, the TGI (SF-268) was > 100 µM and the CC50 (SF-268; [1]) was > 100 µM. For the same molecule, the GI50 (MDA-MB-468) was 1.09 µM, the TGI (MDA-MB-468) was 3.95 µM and the CC50 (MDA-MB-468; [1]) was > 100 µM. For the same molecule, the GI50 (HL-60(TB)) was 24.4 µM, the TGI (HL-60(TB)) was 69.8 µM and the CC50 (HL-60(TB); [1]) was > 100 µM. The GI50 (NCI-H322M) was 0.36 µM, the TGI (NCI-H322M) was 6.64 µM and the CC50 (NCI-H322M; [1]) was > 100 µM. For the same molecule, the GI50 (KM12) was 28.4 µM, the TGI (KM12) was > 100 µM and the CC50 (KM12; [1]) was > 100 µM. For the same molecule, the GI50 (SF-539) was 25.5 µM, the TGI (SF-539) was > 100 µM and the CC50 (SF-539; [1]) was > 100 µM. The GI50 (SNB-75) was 3.36 µM, the TGI (SNB-75) was 47 µM and the CC50 (SNB-75; [1]) was > 100 µM. The GI50 (M14) was 25 µM, the TGI (M14) was 76 µM and the CC50 (M14; [1]) was > 100 µM. The GI50 (U-251) was 23.9 µM, the TGI (U-251) was > 100 µM and the CC50 (U-251; [1]) was > 100 µM. For the same molecule, the GI50 (CAKI-1) was 1.33 µM, the TGI (CAKI-1) was 21.5 µM and the CC50 (CAKI-1; [1]) was > 100 µM.
